Experimental data taken from ChEMBL document CHEMBL4007396, “New diphenylmethane derivatives as peroxisome proliferator-activated receptor alpha/gamma dual agonists endowed with anti-proliferative effects and mitochondrial activity” (Eur J Med Chem, 2017).

What was measured:
[1] = tested on: HT-29; test: Growth inhibition of human HT-29 cells assessed as cell vitality at 5 to 10 uM up to 72 hrs by hemocytometry relative to control; assay type: functional; design: scale not given: the % may be the effect or the level left
Summary of the method: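 Exponentially growing HT-29 colon adenocarcinoma cells (D-MEM, 10% FBS, 37 °C, 5% CO2) exposed to vehicle (DMSO, final <0.1%) or 1, 5 and 10 μM compound in 10% FBS medium for 24, 48 and 72 hs; cells washed, trypsinized and counted by Bürker hemocytometer, three counts per well. Viability relative to vehicle; mean ± SD of three independent experiments in duplicate.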

[2] = Growth inhibition of HEK293T cells assessed as cell vitality at 10 uM after 48 hrs by hemocytometry relative to control; assay type: cell-based, HEK-293T; settings: human, read-out: Activity
Summary of the method: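 HEK293T grown in DMEM with 10% FBS, penicillin-streptomycin and L-glutamine, exposed 48 h to 10 μM compound (DMSO under 0.1% final) alongside HT-29. Cells trypsinized and counted on a Bürker hemocytometer, three counts per well; viability relative to vehicle-treated cells; three independent experiments in duplicate, mean ± SD.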

Structure (SMILES)	Activity [1]	viability at 48 h, 10 µM [2]
C[C@@H](Oc1ccc(Cc2ccc(OCc3coc(-c4ccccc4)n3)cc2)cc1)C(=O)O	40 - 60%	–
C[C@H](Oc1ccc(Cc2ccc(OCc3coc(-c4ccccc4)n3)cc2)cc1)C(=O)O	–	75%
